# High-throughput results from PubChem.
# TLR4 MyD88 comp = inhibitors of TLR4-MyD88 association in cells, primary screen, cell-based, HeLa CL3-4, BLA complementation, FRET ratio. Toll-like receptor 4 (Homo sapiens) + Myeloid differentiation primary response protein …. HeLa CL3-4 TLR4/MyD88 BLA complementation. inhibition, % at 8.4 µM. 200,000 tested, 0.18% active; in the data active = inhibition above about 25%;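 also: 0% = vehicle and 100% = reference inhibitor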
# TLR9-MyD88 inh = inhibitors of TLR9-MyD88 association in cells, primary screen, cell-based, CHO, BLA complementation, fluorescence; Toll-like receptor 9 (Homo sapiens) + Myeloid differentiation primary response protein …; CCF4 FRET ratio; inhibition, % at 4.98 µM; 340,000 tested, 0.21% active;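 active = inhibition above the mean over all tested compounds plus 3 SD, cut at about 21% in these data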;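 also: 0% = DMSO only wells and 100% = clavulanate BLA inhibitor control wells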
# MC4R barr agon = MC4R agonists recruiting beta-arrestin, primary screen, cell-based, luminescence, agonist arm of biased-ligand search | Melanocortin receptor 4 (Homo sapiens), P32245 | U2OS MC4R beta-arrestin complementation; percent of melanotan II response, DMSO zero | 360,000 tested, 0.98% active | activation, % at 8.9 µM;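 active = activation above a per-plate cutoff, the mean activation of sample wells on that plate plus 3 SD, cut at about 8% in these data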
# MC4R antagonist = MC4R antagonists of cAMP signaling, primary screen, cell-based, TR-FRET, antagonist arm of biased-ligand search | 360,000 tested, 0.48% active | MC4R-expressing cells, MTII-stimulated cAMP, LANCE TR-FRET | inhibition, % at 6.5 µM;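 active = inhibition above its plate's cutoff, the mean of tested wells on that plate plus 3 SD, cut at about 29% in these data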;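 also: 0% = Melanotan II alone and 100% = Melanotan II plus saturating MCL0020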
#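 Material: human MC4R-expressing U2OS cells. Probe or stimulus: Melanotan II challenge. Dosing: 6.5 µM single dose. Times: 30-min compound, 1-h challenge, 1-h detection, room temperature. Technique: TR-FRET with Eu-cAMP and labeled anti-cAMP, 671 nm. Replication: singlicate.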
# NOD2 RIPK2 PPI = NOD2-RIPK2 binding disruptors in cells, primary screen, fluorescence, CHO cells, BLA complementation | CCF4 ratio | inhibition, % at 4.98 µM | 360,000 tested, 0.38% active | AID 624267, 2012; in the data active = inhibition above about 21%;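 also: 0% = vehicle only and 100% = reference blocker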
# beta cell repl = inducers of MIN6 beta-cell proliferation, primary screen, ATP luminescence, uHTS; MIN6 cells proliferation, ATPlite luminescence, 48 h; cells starved in 0.2% serum; 100% = growth in 10% serum; proliferation, % at 10 µM; 330,000 tested, 0.29% active;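 active = compounds whose signal lies at least 3.5 SD above the mean of all wells on their plate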;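 also: 0% = DMSO-treated cells in low-serum medium and 100% = 10% serum control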
# NOD2-RIPK2 conf = NOD2-RIPK2 binding disruptors, retest, confirmation, fluorescence, CHO cells, BLA complementation, triplicate; shares compounds with NOD2 RIPK2 PPI; CCF4 FRET; inhibition, % at 4.98 µM; 1,200 tested, 70% active;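 active = mean inhibition across replicates above a set limit taken from the earlier primary screen, cut at about 21% in these data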;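 also: 0% = DMSO-only wells and the high end = clavulanate BLA-blocked wells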
# BLA counter = hits BLA reporter in NOD2-RIPK2 inhibitor counterscreen; shares compounds with NOD2 RIPK2 PPI; CHO BLA reporter, CCF4 FRET ratio; inhibition, % at 4.98 µM; 1,200 tested, 57% active;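 active = mean inhibition above the low-control mean inhibition plus three low-control SD, cut at about 11% in these data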;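 also: 0% = DMSO only wells and 100% = clavulanate high control wells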
# * marks the source's active call; other numbers are inactive results; · = no result given. A selection: hits, their analogues and other compounds. The true share with any hit is near 2.1%.
SMILES,TLR4 MyD88 comp,TLR9-MyD88 inh,MC4R barr agon,MC4R antagonist,NOD2 RIPK2 PPI,beta cell repl,NOD2-RIPK2 conf,BLA counter
O=C(N/N=C/c1[nH]c2ccccc2c1Cl)c1cccc(Br)c1,·,·,3,18,24*,-1,11,31*
O=C(CN1C(=O)S/C(=C\c2ccccc2)C1=O)NNC(=O)c1ccccc1O,2,-2,0,13,-7,-4,·,·
Cc1nc2scc(C)n2c(=O)c1S(=O)(=O)Nc1ccc(OC(F)(F)F)cc1,·,-4,1,-1,9,-2,·,·
O=C(NCc1ccccc1)C(CCc1ccccc1)n1c(=O)c(-c2cc3ccccc3[nH]2)nc2ccccc21 (configuration not stated),·,·,·,·,50*,·,46*,69*
COCCNC(=O)C1(C)CCCN(CCC(=O)c2ccc(Br)cc2)C1 (configuration not stated),·,·,-1,9,9,·,·,·
Clc1nssc1=Nc1nncs1,·,8,-3,-10,27*,-7,29*,3
Cn1nc(C2CC2)cc1NC(=O)C1(C)CCN1C(=O)CC(c1ccccc1)c1ccccc1 (configuration not stated),·,·,0,7,-14,·,·,·
O=C(COc1ccc(S(=O)(=O)N2CCOCC2)cc1Cl)NCC1CCCO1 (configuration not stated),·,-7,-1,9,46*,-1,-2,-4
Cn1c(N)c(C(=O)Nc2ccc(-c3ccccc3)cc2)sc1=S,·,-9,6,15,-1,-3,·,·
O=C(NCc1ccccc1CN1CCCC1)c1cc2ccccc2o1,·,-9,0,6,1,·,·,·
O=C1NC(=O)C(=Cc2ccccc2)N1,·,-14,2,4,-7,·,·,·
CCOc1ccc(C(=O)/C=C/c2cn(CN3CCN(C)CC3)c3ccccc23)cc1,15,16,8,10,26*,-7,24*,37*
CC(C)C[C@@H](COCc1ccc([N+](=O)[O-])cc1)N1CCN(C(=O)c2ccc(C(F)(F)F)cc2)CCC1=O,·,·,·,·,-6,·,·,·
CCOc1ccc(CNC(=O)c2ccc(Sc3ccc(Cl)cc3)c(NC(C)=O)c2)cc1,-4,4,1,2,33*,0,1,2
CCOC(=O)C[n+]1ccc2c([nH]c3ccccc32)c1C,·,-5,1,26,38*,0,3,-4
Cc1ccc(NC(=O)CCCc2ccccc2)c([N+](=O)[O-])c1,·,6,0,5,1,0,·,·
O=C(COc1cccc(Cl)c1)Nc1ccccc1N1CCCCC1,·,-3,-2,5,-1,-6,·,·
O=C(/C=C/c1cccnc1)/C=C/c1cccnc1,·,7,-3,1,23*,·,48*,4
CCN(c1ccc(C)cc1C)S(=O)(=O)c1nnc(NC(=O)C(C)(C)C)s1,·,2,-1,-3,-7,1,·,·
Cc1ccc(C)c(NC(=O)CN2C(=O)COc3ccc(S(=O)(=O)N4CCCC4)cc32)c1,·,-1,-1,10,8,4,·,·
Cc1nn(C(=O)N(C)C)c(C)c1CN1C(=O)c2ccccc2C1=O,·,-3,0,2,-3,-3,·,·
Cc1ccc2nc(SCC(=O)Nc3cc(C(F)(F)F)ccc3N3CCOCC3)[nH]c2c1,13,4,5,-25,34*,-6,15,-1
CC(=O)Nc1ccc(S(=O)(=O)N2c3ccccc3C(C)=CC2(C)C)cc1,-6,4,-2,-21,23*,-6,22*,-5
O=C(Oc1ccc(C(=S)N2CCOCC2)cc1)c1ccc([N+](=O)[O-])cc1[N+](=O)[O-],·,-13,-3,0,-4,-3,·,·
O=C(CCc1nc2ccccc2c(=O)[nH]1)N1CCN(S(=O)(=O)c2cccc(F)c2)CC1,·,-11,-3,16,-7,-2,·,·
SMILES,TLR4 MyD88 comp,TLR9-MyD88 inh,MC4R barr agon,MC4R antagonist,NOD2 RIPK2 PPI,beta cell repl,NOD2-RIPK2 conf,BLA counter
O=C(NCC1CC1)Nc1cccc(Cl)c1,·,-11,-1,9,-16,1,·,·
CC(C)CCN1CCN(Cc2ccc(C#CCCO)cc2)CC1CCO (configuration not stated),-5,-4,-2,2,-11,1,·,·
CCOc1ccccc1C(=O)Oc1cc(C)[nH]c(=O)c1[N+](=O)[O-],·,8,1,-6,97*,-1,1,-1
Cc1cc(OCCn2cc(/C(N)=N/O)c3ccccc32)ccc1Cl,-15,4,8.8*,-4,23*,-4,11,8
O=C1/C(=C/c2ccc(Br)cc2)Oc2cc(O)ccc21,·,18,-2,-1,25*,-6,37*,42*
CC1CCCCN1C(=O)Cn1cc(/C=C2/C(=O)Nc3ccccc32)c2ccccc21 (configuration not stated),-10,·,·,·,·,·,·,·
O=C(Nc1ccc2c(c1)OCCO2)C(C1CC1)n1c(=O)c(-c2cc3ccccc3[nH]2)nc2ccccc21 (configuration not stated),·,·,·,·,45*,·,38*,61*
Cc1ccc2c(c1)C(=O)C(=O)N2CC1COc2ccccc2O1 (configuration not stated),·,6,-1,-3,24*,-5,12,-5
COc1cccc(-c2cnc(C(O)c3c(C)cc(C)cc3C)[nH]2)c1 (configuration not stated),·,·,0,0,1,·,·,·
CCOC(=O)N1CCC(NC(=O)c2cc3c(=O)[nH]c4ccccc4c3n2C)CC1,1,5,-4,-3,-1,-5,·,·
COc1cc(NC(=O)CCS(=O)(=O)c2ccc3c(c2)n(C)c(=O)c(=O)n3C)cc(OC)c1,·,-4,-1,20,-15,1,·,·
COc1ccccc1N1C(=O)C2C(C(=O)c3ccccc3)=NN(c3ccc(C)cc3)C2C1=O (configuration not stated),·,·,0,-24,27*,-2,67*,67*
COc1cccc(-c2cc3nc(-c4ccccc4)cc(N4CCN(C(=O)c5ccoc5)CC4)n3n2)c1,·,-6,-2,23,5,·,·,·
O=C1C(Cl)=C(O)C2(Cl)C(Cl)=C(Cl)C12Cl (configuration not stated),·,0,-1,-1,-13,·,·,·
CCN1C(=O)c2cccc3c(S(=O)(=O)N4CCC(C)CC4)ccc1c23,·,18,-3,-5,23*,-5,22*,25*
